The text below walks through data of article PMC12479363 (Nature Immunology, 2025).

Test [1] concerns LPS-induced sepsis in mice. The experiment in a line: Moderate LPS. Format: in vivo, mouse. The conditions noted are these: at 6 h, n = 10; for plasma IL-1β levels: vs saline. An outline of the steps: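 Sepsis was induced in wild-type mice (8–10 weeks, mixed sex) with LPS (O55:B5) 25 mg per kg i.p. At 5 h after LPS they received saline or test peptide 2 mg per kg i.v. Reference pore inhibitors were given i.p. Plasma IL-1β was measured by ELISA every 3 h up to 48 h.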

Test [2] relates to LPS-induced sepsis in mice. The experiment in a line: Severe LPS. It counts as in vivo, mouse. The note with it: at 5 h, n = 10; for plasma IL-1β levels: vs saline.
In test [3] the test system is LPS-induced sepsis in mice. In words: Low-dose LPS. It counts as in vivo, mouse. The conditions noted are these: for plasma IL-1β levels: mild sepsis, at 24 h, vs saline, n = 10. The gist of the method:
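C57BL/6J and Gsdmd−/− mice (8–10 weeks, 50:50 female:male) were randomized, unblinded, and given LPS (O55:B5) 15 mg per kg i.p. At 16 h they received saline or test peptide 1 mg per kg i.v. Blood AST, BUN, ALT and CK were measured at day 2 (n = 6). Plasma IL-1β was measured by ELISA (n = 10).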

Test [4] concerns human blood leukocytes. The experiment in a line: Pyroptosis in human whole blood. The conditions noted are these: DSF vs PBS, LPS + nigericin-treated blood, 1 h. Format: cell-based.
Test [5] relates to BMDMs. The experiment in a line: Cell membrane repair: CHMP4–GFP puncta and Annexin V. It counts as cell-based, mouse. The conditions noted are these: 2 mM EDTA + 15 µM SK56, LPS + nigericin.
For test [6], the target named is T1, pyroptotic cytomembranes, which contain GSDMD-NT pores (Homo sapiens, UniProt P57764).
T1 sequence (P57764 1-275 limits assumed): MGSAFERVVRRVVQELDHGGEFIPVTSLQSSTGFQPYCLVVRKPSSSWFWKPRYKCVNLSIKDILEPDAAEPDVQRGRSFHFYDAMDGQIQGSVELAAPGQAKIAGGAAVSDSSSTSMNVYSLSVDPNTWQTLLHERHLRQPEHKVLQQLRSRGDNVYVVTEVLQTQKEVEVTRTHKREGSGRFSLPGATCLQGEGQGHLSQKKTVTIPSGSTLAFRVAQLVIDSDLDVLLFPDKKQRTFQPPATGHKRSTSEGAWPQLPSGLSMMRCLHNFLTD
The experiment in a line: Biolayer interferometry, pyroptotic cytomembranes. Format: binding. Background: BLI is a label-free optical method that tracks binding on a fibre tip over time.

Where a name gives a salt, the structure may show the parent alone. No end group written: not given here. *: point of attachment. Biotin = O=C1N[C@H]2[C@H](CS[C@H]2CCCCC(=O)*)N1; Ahx = NCCCCCC(=O)O

In general, Kd refers to the concentration at which binding is half-saturated. The low end stands for a tighter complex, the high end for a looser complex.

For `CCN(CC)C(=S)SSC(=S)N(CC)CC` [DSF, disulfiram], the “plasma IL-1β levels” value in test [1], in test [2] and in test [3] was “reduced plasma IL-1β levels” throughout. Also, the “organ damage markers in the plasma” value in test [2] is listed as “failed to suppress BUN but inhibited the other three organ damage markers”. The “secretion of IL-1β and IL-18” value in test [4] is listed as “completely blocked”.
For `COc1nccnc1NS(=O)(=O)c1ccc(NC(=O)/C=C/c2ccc([N+](=O)[O-])s2)cc1` [NSA, necrosulfonamide], in test [1], the “organ damage markers in the plasma” value is on record as “lowered levels of organ damage markers”. Further, in test [2], the “organ damage markers in the plasma” value was “lowered levels of organ damage markers” and the “plasma IL-1β levels” value is “had no effect”. The “blood biochemical markers (AST, BUN, ALT and CK)” value in test [3] (LPS 15 mg/kg, treatment at 16 h, day 2, vs saline-treated WT mice, n = 6) is “inhibited AST, BUN, ALT and CK”.
Turning to `O=C(O)CN(CCN(CC(=O)O)CC(=O)O)CC(=O)O` [EDTA], in test [5], the “proportion of Annexin V+ BMDMs” value is given as “restored the proportion of Annexin V^+ BMDMs to the level seen in BMDMs without SK56 treatment”.
In test [6], “{Biotin-Ahx-Ahx}-SLEEFAKRVVEELVKEFNLDKRQESYLEMSALIQAQMGISERIIEIVLRHAAQTLK [Biotinylated SK56]” registered a Kd of 10.9 nM.
On to `COC(=O)/C=C/C(=O)OC` [DMF, dimethyl fumarate], for which the “organ damage markers in the plasma” value in test [1] and in test [2] was “lowered levels of organ damage markers” each time. The “plasma IL-1β levels” value in test [1], in test [2] and in test [3] was “reduced plasma IL-1β levels” in each case.
